This is an account of results in PubChem BioAssay AID2292 (The Scripps Research Institute Molecular Screening Center, 2010).

Some of the results follow. Activity calls are given as the source filed them.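 Rule for the calls: active = mean inhibition across replicates above a set limit taken from the earlier primary screen (cut at about 28% in these data); inactive = the rest.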

For this assay, the system named is Epstein-Barr virus nuclear antigen 1 (EBNA-1) DNA-binding domain, Human herpesvirus 4. The assay can be described thus: EBNA-1 DNA-binding inhibitors, retest, confirmation, biochemical, fluorescence polarization, triplicate (AID 2292).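 Note: plate controls were EBNA-1 protein with DMSO for no effect and wells lacking EBNA-1 for full effect.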 Particulars: Recombinant EBNA-1 DBD, Cy5-DNA fluorescence polarization; at 14.8 µM; hits give high values. In a few lines:
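Timing: 30 min protein-DNA premix, then 1 h compound exposure, RT; material: E. coli-made EBNA-1 DBD, residues 448-610; replicates: each compound tested in triplicate; measured by: FP at Ex 620 nm / Em 688 nm; benchmarks: high control without EBNA-1, low control with EBNA-1 only; reagent: 10 nM Cy5 DNA hairpin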
For `O=C(COc1ccc(/C=N/NC(=O)c2ccc(O)cc2)cc1)Nc1ccc([N+](=O)[O-])cc1`, the inhibition (usually the relative decrease from the control value, in per cent) is 51.1% (active).
For the compound `CCOc1cccc(NC(=O)Cn2nc(-c3ccc4c(c3)OCCO4)ccc2=O)c1`, the inhibition was 64.7% (active).
Take `COc1ccc(CCNC(=S)N2CCN(S(=O)(=O)c3ccc(F)cc3)CC2)cc1`: the inhibition was 3.15% (inactive).
For the compound `CCOc1ccc(OCC)c(NC(=O)C(NS(=O)(=O)c2ccc3c(c2)oc(=O)n3C)C(C)C)c1` (stereo unspecified), the inhibition is 62.8% (active).
The same measure for `Cc1ccc(C(=O)NNC(=O)c2cc3cc4ccccc4nc3s2)cc1`: 29.3% (active); for `C/C(=N\N=C(N)N)c1ccc(Cl)cc1`: 2.77% (inactive); for `O=C(Nc1ccc2ccccc2c1)Nc1ccc2snnc2c1`: 142% (active).
The same measure for `COc1ccc(CNc2nc3c(c(=O)[nH]c(=O)n3C)n2Cc2ccccc2)cc1`: 7.27% (inactive); for `O=C(CCCn1c(SCC(=O)c2ccc(F)cc2)nc2ccccc2c1=O)NCc1ccco1`: 16.5% (inactive); for `COc1ccc(C)cc1NC(=O)NCc1ccccn1`: -7.1% (inactive).
The same measure for `CCOc1ccc(NC(=O)c2ccc(NC(=O)COC(=O)c3ccc(NC(=O)CC#N)cc3)cc2)cc1`: 3.81% (inactive).
Take `Cc1ccc(O)c(/C=N/NC(=O)COc2ccc3c(C)cc(=O)oc3c2)c1`: the inhibition is -12.4% (inactive).
Turning to `COc1ccc(C(=O)CSc2nnc(NC(=O)C3CC(=O)N(c4cccc(OC)c4)C3)s2)cc1` (stereo unspecified), the inhibition is 52.3% (active).
The same measure for `Nc1nnc(SCC(=O)Nc2ccc3nc(SCC(=O)Nc4ccccc4)sc3c2)s1`: 24.9% (inactive); for `CCC(=O)Nc1ccc(C(=O)Nc2ccc3c(c2)C(=O)N(CC2CCCO2)C3=O)cc1` (stereo unspecified): 58.2% (active); for `COC(=O)C1=CN(Cc2ccc(OC)cc2)C=C(C(=O)OC)C1c1ccc(O)c(OC)c1`: 37.1% (active).
For `CC(=O)c1c(C)[nH]c(C(=O)OCC(=O)Nc2sc3c(c2C#N)CCCC3)c1C`, the inhibition is 25.9% (inactive).
The result for `CCOc1ccc(C(=O)NC(=S)Nc2ccc(NC(=O)C(C)C)cc2)cc1[N+](=O)[O-]` reads 55.5% (active); that for `Nc1ccc(S(=O)(=O)Nc2nccc(/C=C/c3ccc(Br)s3)n2)cc1`, 8.99% (inactive); that for `CC(=O)Nc1ccc(S(=O)(=O)NCC(=O)OCc2cc(=O)oc3ccc4ccccc4c23)cc1`, 5.47% (inactive).
On to `CCOc1[nH]n(-c2ccc(Cl)cc2)c(=O)c1C=Nc1ccc(O)cc1`, for which the inhibition is -11.1% (inactive).
The result for `O=C(Nc1cccc(NC(=O)c2ccc(Br)cc2)c1)c1ccccc1` reads 20.8% (inactive).
The same measure for `CCc1nccn1S(=O)(=O)c1cccc([N+](=O)[O-])c1`: 1.11% (inactive).
`COc1ccc(-c2nonc2NC(=O)c2oc3ccc(F)cc3c2C)cc1OC`: the inhibition is 58.1% (active).
Take `Cc1cccc(NC(=O)Cn2c(=O)n(Cc3ccccc3)c(=O)c3c(C)c(C)sc32)c1`: the inhibition was 5.76% (inactive).
The result for `Cc1[nH]n(C(N)=S)c(=O)c1N=Nc1ccc(Cl)cc1Cl` reads -9.96% (inactive).
Take `Cc1cccc(N(CC(=O)Nc2ccc(-c3nc4ccc(C)cc4s3)cc2)S(C)(=O)=O)c1`: the inhibition is 12.2% (inactive).
The same measure for `CCOC(=O)c1ccc(NC(=O)C2CC(=O)Nc3nc4ccccc4n32)cc1` (stereo unspecified): 61% (active); for `N#Cc1nc(N)nc(N(c2ccccc2)c2ccccc2)n1`: -5.35% (inactive); for `N#Cc1ccc(N2Cc3ccccc3/C2=N/C(=O)Nc2ccc(Cl)cc2)cc1`: 67.7% (active).
The result for `COc1ccc(-c2ccc(Nc3ccc(S(=O)(=O)N4CCCC4)cc3)nn2)cc1OC` reads -1.8% (inactive).
The result for `CCOc1cccc(SCc2noc(C(=O)NC(C)C)c2C(=O)O)c1` reads -11.1% (inactive); that for `Cc1ccc(-c2nn(-c3ccccc3)cc2/C=C2\SC(=S)N(CCCCCC(=O)O)C2=O)o1`, 16.8% (inactive); that for `COc1ccc(C(=O)Nc2cccc(NC(=O)c3ccc(OC)cc3OC)n2)c(OC)c1`, 31.9% (active).
On to `COc1ccc(NC(=O)NCc2ccc3c(c2)OCO3)c(OC)c1`, for which the inhibition was 57% (active).
The same measure for `COC(=O)CSc1nc(C)c2ccc(OC)cc2n1`: -0.23% (inactive).
